From ChEMBL document CHEMBL1152456, “A MurF inhibitor that disrupts cell wall biosynthesis in Escherichia coli” (Antimicrob Agents Chemother, 2007)
pIC50, pKd: −log10 of the molar value. ≈ marks a conversion by molar mass, not a printed value. Calls of active or inactive are those of the source. No cut-off for these calls is given here. Positions of bridges follow the written chain, without caps; N, C: chain ends. Non-standard residues stand in square brackets, D forms with d. Residues, ends and D or L forms follow the SMILES beside them. Dab = NCC[C@H](N)C(=O)O

Assays:
[1] = Binding affinity to Escherichia coli MurF by HTS assay in absence of ATP
[2] = Inhibition of Escherichia coli MurF assessed as appearance of UDP-MurNAc-pentapeptide product by HPLC
Procedure, shortened: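 HPLC assay of E. coli MurF. Enzyme at 4 nM final in 100 mM Tris-Cl pH 8.5, 5 mM ATP, 300 mM NaCl, preincubated 10 min at room temperature with compound or DMSO. D-Ala-D-Ala and a completed Mpl reaction supplying UDP-MurNAc-tripeptide were then added. Reaction ran 15 min at 37°C and was stopped with trifluoroacetic acid. Pentapeptide and tripeptide peaks were quantified by HPLC to give IC50.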

Staphylococcus aureus [3] = experiment: Antibacterial activity against Staphylococcus aureus ATCC 29213 by CLSI broth microdilution method; assay type: functional
Procedure, shortened: (§1)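 MICs by CLSI broth microdilution in cation-adjusted Mueller-Hinton broth. Strains came from ATCC or an in-house collection; NovaBlue was purchased.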

Escherichia coli [4] = experiment: Antibacterial activity against LPS-deffective Escherichia coli OC2530 by CLSI broth microdilution method; assay type: functional; procedure, shortened: as §1
Escherichia coli [5] = experiment: Binding affinity to Escherichia coli MurF assessed as increase in enzyme melting temperature by thermofluor analysis in presence of ATP
Procedure, shortened: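 ThermoFluor thermal shift binding assay on E. coli MurF run in the presence of ATP; read-out is the change in Tm.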

[6] = Binding affinity to Escherichia coli MurF by HTS assay in presence of ATP
Escherichia coli [7] = experiment: Ratio of Kd for Escherichia coli MurF in absence of ATP to Kd for Escherichia coli MurF in presence of ATP
Escherichia coli [8] = experiment: Inhibition of Escherichia coli OC2530 MurF assessed as ratio of UDP-MurNAc-tripeptide/UDP-MurNAc-pentapeptide level at 2 times MIC after 30 mins by HPLC
Procedure, shortened: (§2)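 UDP-precursor pools. 125 ml OC2530 cultures at A600 0.3 treated with 2x MIC compound or DMSO for 30 min. Cells chilled, washed in cold 0.9% NaCl and lysed in cold 5% trichloroacetic acid 30 min on ice. Supernatants ether-extracted six times. UDP-MurNAc-tripeptide and -pentapeptide purified and quantitated. One representative of two independent experiments.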

Escherichia coli [9] = experiment: Antibacterial activity against Escherichia coli NovaBlue by CLSI broth microdilution method; assay type: functional; procedure, shortened: as §1
Escherichia coli [10] = experiment: Antibacterial activity against LPS-deffective Escherichia coli OC2530 by CLSI broth microdilution method in presence of permeabilizer polymyxin B nonapeptide; assay type: functional
Escherichia coli [11] = experiment: Antibacterial activity against Escherichia coli ATCC 25922 by CLSI broth microdilution method in presence of permeabilizer polymyxin B nonapeptide; assay type: functional; procedure, shortened: as §1
Staphylococcus aureus [12] = experiment: Antibacterial activity against methicillin-resistant Staphylococcus aureus OC2878 by CLSI broth microdilution method; assay type: functional
Procedure, shortened: (§3)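 Broth microdilution MIC following CLSI method, in cation-adjusted Mueller-Hinton broth; strains from ATCC or the company strain collection.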

Escherichia coli [13] = experiment: Antibacterial activity against LPS-deffective Escherichia coli OC2530 assessed as cell lysis at 2 times MIC by colony forming assay; assay type: functional, organism-based
Escherichia coli [14] = experiment: Antibacterial activity against Escherichia coli OC2605 by CLSI broth microdilution method; assay type: functional; procedure, shortened: as §3
Escherichia coli [15] = experiment: Antibacterial activity against mid-log culture of LPS-deffective Escherichia coli OC2530 assessed as cell lysis at 2 times MIC by optical density study; assay type: functional, organism-based
Procedure, shortened: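 Growth curve. E. coli OC2530 grown with aeration to mid-log (A600 0.3), compound added at 2x MIC final. Samples transferred at once to replicate Bioscreen wells, 37°C with continuous shaking, A580 read every 15 min; 10 wells per culture.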

Enterococcus faecium = experiment: Antibacterial activity against Enterococcus faecium OC3312 by CLSI broth microdilution method; assay type: functional; procedure, shortened: as §1
Escherichia coli [16] = experiment: Bactericidal activity against LPS-deffective Escherichia coli OC2530 assessed as log reduction in CFU at 2 times MIC after 3 hrs relative to control; assay type: functional
Procedure, shortened: (§4)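 Killing. OC2530 at mid-log treated with 2x MIC compound. Aliquots taken from replicate Bioscreen wells at set times, serially diluted in PBS, spiral-plated and colonies counted. Mean ± SD of two independent experiments.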

Escherichia coli [17] = experiment: Bactericidal activity against LPS-deffective Escherichia coli OC2530 assessed as log reduction in CFU at 2 times MIC after 30 mins relative to control; assay type: functional; procedure, shortened: as §4
Staphylococcus aureus [18] = experiment: Antibacterial activity against methicillin-resistant Staphylococcus aureus COL OC3726 by CLSI broth microdilution method; assay type: functional; procedure, shortened: as §3
Escherichia coli [19] = experiment: Antibacterial activity against Escherichia coli OC9040 by CLSI broth microdilution method; assay type: functional; procedure, shortened: as §1
Enterococcus faecalis = experiment: Antibacterial activity against Enterococcus faecalis ATCC 29212 by CLSI broth microdilution method; assay type: functional; procedure, shortened: as §1
Staphylococcus aureus [20] = experiment: Antibacterial activity against Staphylococcus aureus OC4172 by CLSI broth microdilution method; assay type: functional; procedure, shortened: as §1
Escherichia coli [21] = experiment: Antibacterial activity against Escherichia coli NovaBlue by CLSI broth microdilution method in presence of permeabilizer polymyxin B nonapeptide; assay type: functional; procedure, shortened: as §1
Pseudomonas aeruginosa = experiment: Antibacterial activity against Pseudomonas aeruginosa ATCC 27853 by CLSI broth microdilution method; assay type: functional; procedure, shortened: as §1
Escherichia coli [22] = experiment: Antibacterial activity against Escherichia coli ATCC 25922 by CLSI broth microdilution method; assay type: functional; procedure, shortened: as §1
Escherichia coli [23] = experiment: Effect on muropeptide composition in LPS-deffective Escherichia coli OC2530 assessed as decrease in UDP-MurNAc-pentapeptide level at 2 times MIC after 30 mins relative to control; assay type: functional; set-up: scale not given: the % may be the effect or the level left; procedure, shortened: as §2
Escherichia coli [24] = experiment: Effect on muropeptide composition in LPS-deffective Escherichia coli OC2530 assessed as increase in UDP-MurNAc-tripeptide level at 2 times MIC after 30 mins relative to control; assay type: functional; procedure, shortened: as §2

COc1cccc(C(=O)NC(/C=C/c2ccccc2)c2cc(Cl)c3cccnc3c2O)c1 (stereo unspecified)
pKd [1]: 5.48 | pIC50 [2]: 5.90 | MIC (Staphylococcus aureus [3]): > 32 µg/mL | MIC (Escherichia coli [4]): > 32 µg/mL | ΔTm (Escherichia coli [5]): 1.81 °C | pKd [6]: 5.00

COc1ccc(C(NC(=O)c2cccc(OC)c2)c2cc(Cl)c3cccnc3c2O)cc1 (stereo unspecified)
pKd [1]: 5.60 | pIC50 [2]: 6.48 | MIC (Staphylococcus aureus [3]): > 32 µg/mL | MIC (Escherichia coli [4]): > 32 µg/mL | ΔTm (Escherichia coli [5]): 1.82 °C | pKd [6]: 4.96

COc1cccc(C(=O)NC(c2ccc3c(c2)OCO3)c2cc(Cl)c3cccnc3c2O)c1 (stereo unspecified)
pKd [1]: 5.48 | pIC50 [2]: 6.12 | MIC (Staphylococcus aureus [3]): > 32 µg/mL | MIC (Escherichia coli [4]): > 32 µg/mL | ΔTm (Escherichia coli [5]): 1.59 °C | pKd [6]: 5.35

O=C(NC(c1ccc2c(c1)OCO2)c1ccc2cccnc2c1O)c1ccccc1 (stereo unspecified)
pKd [1]: 4.30 | Ratio (Escherichia coli [7]): 4 | pIC50 [2]: 6.36 | MIC (Staphylococcus aureus [3]): 32 µg/mL (≈ 80.3 µM) | MIC (Escherichia coli [4]): 32 µg/mL (≈ 80.3 µM) | ΔTm (Escherichia coli [5]): 1.74 °C | pKd [6]: 4.92

COc1ccc(C(NC(=O)c2ccccc2)c2ccc3cccnc3c2O)cc1OC (stereo unspecified)
Ratio (Escherichia coli [8]): 0.04 | pKd [1]: 4.00 | Ratio (Escherichia coli [7]): 4 | pIC50 [2]: 4.80 | MIC (Staphylococcus aureus [3]): 32 µg/mL (≈ 77.2 µM) | MIC (Escherichia coli [4]): 8 µg/mL (≈ 19.3 µM) | ΔTm (Escherichia coli [5]): 2.86 °C | pKd [6]: 4.85

CC(C)C[C@@H]1NC(=O)[C@@H](Cc2ccccc2)NC(=O)[C@H](CCN)NC(=O)[C@@H](NC(=O)[C@H](CCN)NC(=O)[C@@H](N)[C@@H](C)O)CCNC(=O)[C@H]([C@@H](C)O)NC(=O)[C@H](CCN)NC(=O)[C@H](CCN)NC1=O [POLYMYXIN B NONAPEPTIDE] (H-T[Dab][Dab][Dab][dF]L[Dab][Dab]T; lactam 3-C)
MIC (Escherichia coli [9]): 25 µg/mL (≈ 26 µM) | MIC (Staphylococcus aureus [3]): 50 µg/mL (≈ 51.9 µM) | MIC (Escherichia coli [4]): 6.2 µg/mL (≈ 6.44 µM)

COc1ccc(C(=O)NC(c2ccc(OC)c(OC)c2)c2cc(Cl)c3cccnc3c2O)cc1 (stereo unspecified)
pIC50 [2]: 4.60 | MIC (Staphylococcus aureus [3]): > 64 µg/mL | MIC (Escherichia coli [4]): > 64 µg/mL | ΔTm (Escherichia coli [5]): 0.74 °C

Cc1ccc(C(NC(=O)c2ccccc2)c2ccc3cccnc3c2O)cc1 (stereo unspecified)
Ratio (Escherichia coli [8]): 0.02 | pKd [1]: 4.48 | pIC50 [2]: 6.06 | MIC (Staphylococcus aureus [3]): 32 µg/mL (≈ 86.9 µM) | MIC (Escherichia coli [4]): 32 µg/mL (≈ 86.9 µM) | ΔTm (Escherichia coli [5]): 2.41 °C | pKd [6]: 4.70

COc1cccc(C(=O)NC(c2ccccc2OC)c2cc(Cl)c3cccnc3c2O)c1 (stereo unspecified)
pKd [1]: 5.00 | pIC50 [2]: 5.72 | MIC (Staphylococcus aureus [3]): > 32 µg/mL | MIC (Escherichia coli [4]): > 32 µg/mL | ΔTm (Escherichia coli [5]): 2.2 °C | pKd [6]: 4.85

N[C@@H]1CONC1=O [CYCLOSERINE]
Ratio (Escherichia coli [8]): 30.3 | MIC (Escherichia coli [10]): 64 µg/mL | MIC (Escherichia coli [9]): 64 µg/mL (≈ 627 µM) | MIC (Escherichia coli [11]): 32 µg/mL | MIC (Staphylococcus aureus [12]): 64 µg/mL (≈ 627 µM) | Activity (Escherichia coli [13]): Active | MIC (Escherichia coli [14]): 16 µg/mL (≈ 157 µM) | Activity (Escherichia coli [15]): Active | MIC (Enterococcus faecium): 64 µg/mL (≈ 627 µM) | MIC (Staphylococcus aureus [3]): 32 µg/mL (≈ 313 µM) | Activity (Escherichia coli [16]): >5 | Activity (Escherichia coli [17]): 0.5 | MIC (Staphylococcus aureus [18]): 32 µg/mL (≈ 313 µM) | MIC (Escherichia coli [4]): 64 µg/mL (≈ 627 µM) | MIC (Escherichia coli [19]): 32 µg/mL (≈ 313 µM) | MIC (Enterococcus faecalis): 128 µg/mL (≈ 1250 µM) | MIC (Staphylococcus aureus [20]): 32 µg/mL (≈ 313 µM) | MIC (Escherichia coli [21]): 64 µg/mL | MIC (Pseudomonas aeruginosa): > 128 µg/mL | MIC (Escherichia coli [22]): 32 µg/mL (≈ 313 µM)

O=C(Nc1ccc(F)cc1)OC(CCN1CCC(O)(c2ccc(Cl)cc2)CC1)c1ccccc1 (stereo unspecified)
MIC (Escherichia coli [10]): 4 µg/mL | MIC (Escherichia coli [9]): > 64 µg/mL | MIC (Escherichia coli [11]): 16 µg/mL | MIC (Staphylococcus aureus [12]): 16 µg/mL (≈ 33.1 µM) | Activity (Escherichia coli [13]): Active | MIC (Escherichia coli [14]): > 32 µg/mL | Activity (Escherichia coli [15]): Active | MIC (Enterococcus faecium): 16 µg/mL (≈ 33.1 µM) | Activity (Escherichia coli [23]): 50% | pIC50 [2]: 4.59 | MIC (Staphylococcus aureus [3]): 16 µg/mL (≈ 33.1 µM) | Activity (Escherichia coli [16]): 5 | Activity (Escherichia coli [17]): 1 | MIC (Staphylococcus aureus [18]): 16 µg/mL (≈ 33.1 µM) | MIC (Escherichia coli [4]): 8 µg/mL (≈ 16.6 µM) | MIC (Escherichia coli [19]): > 32 µg/mL | fold change (FC) (Escherichia coli [24]): 15 | MIC (Enterococcus faecalis): 16 µg/mL (≈ 33.1 µM) | MIC (Staphylococcus aureus [20]): 8 µg/mL (≈ 16.6 µM) | MIC (Escherichia coli [21]): 16 µg/mL | MIC (Pseudomonas aeruginosa): > 32 µg/mL | MIC (Escherichia coli [22]): > 32 µg/mL

O=C(NC(c1ccccc1F)c1ccc2cccnc2c1O)c1ccccc1 (stereo unspecified)
pKd [1]: 4.70 | pIC50 [2]: 6.10 | MIC (Staphylococcus aureus [3]): 32 µg/mL (≈ 85.9 µM) | MIC (Escherichia coli [4]): 16 µg/mL (≈ 43 µM) | ΔTm (Escherichia coli [5]): 3.35 °C | pKd [6]: 4.70
